# Source: ChEMBL document CHEMBL4376874, “Discovery of Potent and Selective Epidermal Growth Factor Receptor (EGFR) Bifunctional Small-Molecule Degraders” (J Med Chem, 2020)
# Activity calls are given as the source filed them. The rule behind the calls is not given here.
# Legend:
# [1] = system: von Hippel-Lindau disease tumor suppressor/Epidermal growth factor receptor (Homo sapiens), P00533+P40337 [UNDEFINED MUTATION]; test: Protac activity at VHL/EGFR exon 19 deletion mutant in human HCC827 cells assessed as reduction in EGFR autophosphorylation up to 10 uM treated 8 hrs post serum starvation measured after 16 hrs by Western blot analysis; assay type: cell-based
# [2] = system: von Hippel-Lindau disease tumor suppressor/Epidermal growth factor receptor (Homo sapiens), P00533+P40337 [L858R]; test: Protac activity at VHL/EGFR L858R mutant in human H3255 cells assessed as reduction in EGFR autophosphorylation up to 10 uM treated 8 hrs post serum starvation measured after 16 hrs by Western blot analysis; assay type: cell-based
# [3] = system: von Hippel-Lindau disease tumor suppressor/Epidermal growth factor receptor (Homo sapiens), P00533+P40337 [UNDEFINED MUTATION]; test: Protac activity at VHL/EGFR exon 19 deletion mutant in human HCC827 cells assessed as reduction in AKT phosphorylation up to 10 uM treated 8 hrs post serum starvation measured after 16 hrs by Western blot analysis; assay type: cell-based
# [4] = system: von Hippel-Lindau disease tumor suppressor/Epidermal growth factor receptor (Homo sapiens), P00533+P40337 [L858R]; test: Protac activity at VHL/EGFR L858R mutant in human H3255 cells assessed as reduction in AKT phosphorylation up to 10 uM treated 8 hrs post serum starvation measured after 16 hrs by Western blot analysis; assay type: cell-based
# [5] = system: von Hippel-Lindau disease tumor suppressor/Epidermal growth factor receptor (Homo sapiens), P00533+P40337 [UNDEFINED MUTATION]; test: Protac activity at VHL/EGFR exon 19 deletion mutant in human HCC827 cells assessed as induction of EGFR degradation up to 500 nM treated 8 hrs post serum starvation measured after 16 hrs by Western blot analysis; assay type: cell-based
# [6] = system: von Hippel-Lindau disease tumor suppressor/Epidermal growth factor receptor (Homo sapiens), P00533+P40337 [L858R]; test: Protac activity at VHL/EGFR L858R mutant in human H3255 cells assessed as induction of EGFR degradation up to 500 nM treated 8 hrs post serum starvation measured after 16 hrs by Western blot analysis; assay type: cell-based
# How it was run: (§1)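 Cultured to 80% confluence in RPMI/1640 with 20% FBS at 37 °C and 5% CO2, then switched to serum-free medium for 8 h. Degraders were added over a concentration range up to 10 μM for 16 h, with gefitinib at 1 μM as reference. Lysates in Laemmli buffer were immunoblotted for EGFR, p-EGFR and p-AKT. DC50 came from band quantification by nonlinear regression (variable slope).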
# [7] = system: von Hippel-Lindau disease tumor suppressor/Epidermal growth factor receptor (Homo sapiens), P00533+P40337 [UNDEFINED MUTATION]; test: Protac activity at VHL/EGFR exon 19 deletion mutant in human HCC827 cells assessed as induction of EGFR degradation at 1 to 10 uM treated 8 hrs post serum starvation measured after 16 hrs by Western blot analysis; assay type: cell-based; how it was run: as §1
# [8] = system: von Hippel-Lindau disease tumor suppressor/Epidermal growth factor receptor (Homo sapiens), P00533+P40337 [L858R]; test: Protac activity at VHL/EGFR L858R mutant in human H3255 cells assessed as induction of EGFR degradation at 1 to 10 uM treated 8 hrs post serum starvation measured after 16 hrs by Western blot analysis; assay type: cell-based; how it was run: as §1
# NCI-H3255 [9] = test: Antiproliferative activity against human H3255 cells measured after 3 days by CCK8 assay; assay type: functional, cell-based
# How it was run: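 H3255 cells seeded 4000/well the night before, then exposed to serial dilutions for 3 days. Growth read by Cell Counting Kit-8; three independent experiments. IC50 from nonlinear regression (log inhibitor vs response, variable slope).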
# [10] = system: Protein cereblon/Epidermal growth factor receptor (Homo sapiens), P00533+Q96SW2 [UNDEFINED MUTATION]; test: Protac activity at CRBN/EGFR exon 19 deletion mutant in human HCC827 cells assessed as induction of EGFR degradation at up to 1 uM treated 8 hrs post serum starvation measured after 16 hrs by Western blot analysis; assay type: cell-based
# [11] = molecular target: T1, Epidermal growth factor receptor (Homo sapiens, UniProt P00533); test: Binding affinity to human wild-type partial length EGFR (R669 to V1011 residues) expressed in bacterial expression system by kinomescan assay
# [12] = molecular target: Epidermal growth factor receptor (Homo sapiens, UniProt P00533, L858R); design: species or system Hofmanni bacterium
# [13] = molecular target: von Hippel-Lindau disease tumor suppressor/Epidermal growth factor receptor (Homo sapiens, UniProt P00533+P40337); test: Protac activity at VHL/EGFR exon 19 deletion mutant in human HCC827 cells assessed as induction of EGFR degradation treated 8 hrs post serum starvation measured after 16 hrs by Western blot analysis
# HCC827 [14] = test: Effect on AKT level in human HCC827 cells up to 10 uM treated 8 hrs post serum starvation measured after 16 hrs by Western blot analysis; assay type: ADME, cell-based; settings: hcc827, 16 h
# NCI-H3255 [15] = test: Effect on AKT level in human H3255 cells up to 10 uM treated 8 hrs post serum starvation measured after 16 hrs by Western blot analysis; assay type: ADME, cell-based; settings: nci-h3255, 16 h
# [16] = molecular target: T1, Epidermal growth factor receptor; test: Induction of wild-type EGFR degradation in human OVCAR8 cells at up to 10 uM treated 8 hrs post serum starvation measured after 16 hrs by Western blot analysis; assay type: cell-based
# [17] = molecular target: T1, Epidermal growth factor receptor; test: Induction of wild-type EGFR degradation in human H1299 cells at up to 10 uM treated 8 hrs post serum starvation measured after 16 hrs by Western blot analysis; assay type: cell-based
# HCC827 [18] = test: Up regulation of BIN1 expression in human HCC827 cells at 100 nM measured after 16 hrs by LC-MS analysis; assay type: functional, cell-based
# How it was run: (§2)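 HCC-827 cells serum-starved 8 h, then treated at 100 nM for 16 h. Collected for label-free quantitative LC–MS proteomics; LFQ intensity compared between treated and control groups; three independent experiments.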
# HCC827 [19] = test: Up regulation of HMGCS1 expression in human HCC827 cells at 100 nM measured after 16 hrs by LC-MS analysis; assay type: functional, cell-based; how it was run: as §2
# HCC827 [20] = test: Up regulation of RRM2 expression in human HCC827 cells at 100 nM measured after 16 hrs by LC-MS analysis; assay type: functional, cell-based; how it was run: as §2
# HCC827 [21] = test: Up regulation of DAD1 expression in human HCC827 cells at 100 nM measured after 16 hrs by LC-MS analysis; assay type: functional, cell-based; how it was run: as §2
# HCC827 [22] = test: Up regulation of SEC61G expression in human HCC827 cells at 100 nM measured after 16 hrs by LC-MS analysis; assay type: functional, cell-based; how it was run: as §2
# HCC827 [23] = test: Down regulation of TXNIP expression in human HCC827 cells at 100 nM measured after 16 hrs by LC-MS analysis; assay type: functional, cell-based; how it was run: as §2
# HCC827 [24] = test: Down regulation of NGDN expression in human HCC827 cells at 100 nM measured after 16 hrs by LC-MS analysis; assay type: functional, cell-based; how it was run: as §2
# [25] = Cmax in Swiss albino mouse at 50 mg/kg, ip measured after 8 hrs; assay type: ADME, organism-based; design: dose 50 mg/kg, route intraperitoneal; settings: in vivo
# [26] = Cmax in Swiss albino mouse at 50 mg/kg, ip measured after 24 hrs; assay type: ADME, organism-based; design: dose 50 mg/kg, route intraperitoneal; settings: in vivo
# [27] = Toxicity in Swiss albino mouse assessed as clinical changes at 50 mg/kg, ip; assay type: organism-based; settings: in vivo
# [28] = molecular target: von Hippel-Lindau disease tumor suppressor/Epidermal growth factor receptor (Homo sapiens, UniProt P00533+P40337, L858R)
# [29] = system: von Hippel-Lindau disease tumor suppressor/Epidermal growth factor receptor (Homo sapiens), P00533+P40337 [UNDEFINED MUTATION]; test: Protac activity at VHL/EGFR exon 19 deletion mutant in human HCC827 cells assessed as induction of EGFR degradation at up to 1 uM treated 8 hrs post serum starvation measured after 16 hrs by Western blot analysis; assay type: cell-based; how it was run: as §1
# [30] = system: Epidermal growth factor receptor (Homo sapiens), P00533 [UNDEFINED MUTATION]; test: Induction of EGFR exon 19 deletion mutant degradation in human HCC827 cells up to 100 nM treated 8 hrs post serum starvation measured after 16 hrs by Western blot analysis; assay type: cell-based
# [31] = system: Epidermal growth factor receptor (Homo sapiens), P00533 [L858R]; test: Induction of EGFR L858R degradation in human H3255 cells up to 100 nM treated 8 hrs post serum starvation measured after 16 hrs by Western blot analysis; assay type: cell-based
# [32] = system: Epidermal growth factor receptor (Homo sapiens), P00533 [UNDEFINED MUTATION]; test: Induction of EGFR exon 19 deletion mutant degradation in human HCC827 cells assessed as reduction in EGFR autophosphorylation up to 100 nM treated 8 hrs post serum starvation measured after 16 hrs by Western blot analysis; assay type: cell-based
# [33] = system: Epidermal growth factor receptor (Homo sapiens), P00533 [UNDEFINED MUTATION]; test: Induction of EGFR exon 19 deletion mutant degradation in human HCC827 cells assessed as reduction in AKT phosphorylation up to 100 nM treated 8 hrs post serum starvation measured after 16 hrs by Western blot analysis; assay type: cell-based
# [34] = system: Epidermal growth factor receptor (Homo sapiens), P00533 [L858R]; test: Induction of EGFR L858R degradation in human H3255 cells assessed as reduction in EGFR autophosphorylation up to 100 nM treated 8 hrs post serum starvation measured after 16 hrs by Western blot analysis; assay type: cell-based
# [35] = system: Epidermal growth factor receptor (Homo sapiens), P00533 [L858R]; test: Induction of EGFR L858R degradation in human H3255 cells assessed as reduction in ATK phosphorylation up to 100 nM treated 8 hrs post serum starvation measured after 16 hrs by Western blot analysis; assay type: cell-based
structure (smiles),measurement,setting,value
COc1cc2ncnc(Nc3ccc(F)c(Cl)c3)c2cc1OCCCCCOCCOCCC(=O)N[C@H](C(=O)N1C[C@H](O)C[C@H]1C(=O)NCc1ccc(-c2scnc2C)cc1)C(C)(C)C,Activity,[1],Active
same,Activity,[2],Active
same,Activity,[3],Active
same,Activity,[4],Active
same,Activity,[5],Active
same,Activity,[6],Active
same,Activity,[7],inactive
same,Activity,[8],inactive
same,Activity,NCI-H3255 [9],Active
COc1cc2ncnc(Nc3ccc(F)c(Cl)c3)c2cc1OCCCN1CCN(CCC(=O)NCCOCCNc2cccc3c2C(=O)N(C2CCC(=O)NC2=O)C3=O)CC1 (configuration not stated),Activity,[10],Active
COc1cc2ncnc(Nc3ccc(F)c(Cl)c3)c2cc1OCCCN1CCN(C(=O)CCCCCCCCCC(=O)N[C@H](C(=O)N2C[C@H](O)C[C@H]2C(=O)NCc2ccc(-c3scnc3C)cc2)C(C)(C)C)CC1,Kd,[11],11 nM
same,Kd,[12],12 nM
same,DC50,[13],5 nM
same,Activity,HCC827 [14],Non-Toxic
same,Activity,NCI-H3255 [15],Non-Toxic
same,Activity,[16],Not Active
same,Activity,[17],Not Active
same,Activity,NCI-H3255 [9],Active
same,Activity,HCC827 [18],Active
same,Activity,HCC827 [19],Active
same,Activity,HCC827 [20],Active
same,Activity,HCC827 [21],Active
same,Activity,HCC827 [22],Active
same,Activity,HCC827 [23],Active
same,Activity,HCC827 [24],Active
same,Cmax,[25],5000 nM
same,Cmax,[26],1000 nM
same,Activity,[27],Non-Toxic
same,DC50,[28],3.3 nM
COc1cc2ncnc(Nc3ccc(F)c(Cl)c3)c2cc1OCCCN1CCN(C(=O)CCOCCC(=O)N[C@H](C(=O)N2C[C@H](O)C[C@H]2C(=O)NCc2ccc(-c3scnc3C)cc2)C(C)(C)C)CC1,Activity,[29],inactive
COc1cc2ncnc(Nc3ccc(F)c(Cl)c3)c2cc1OCCCN1CCOCC1,Activity,NCI-H3255 [9],Active
COc1cc2ncnc(Nc3ccc(F)c(Cl)c3)c2cc1OCCCN1CCN(C(=O)CCCCCCCCCC(=O)N[C@H](C(=O)N2C[C@@H](O)C[C@@H]2C(=O)NCc2ccc(-c3scnc3C)cc2)C(C)(C)C)CC1,Kd,[11],8.6 nM
same,Kd,[12],9 nM
same,Activity,NCI-H3255 [9],Active
COc1cc2ncnc(Nc3ccc(F)c(Cl)c3)c2cc1OCCCN1CCN(CCC(=O)NCCCCCCCCOc2cccc3c2C(=O)N(C2CCC(=O)N(C)C2=O)C3=O)CC1 (configuration not stated),Kd,[11],3 nM
same,Kd,[12],4.3 nM
same,Activity,[30],inactive
same,Activity,[31],inactive
same,Activity,[32],Active
same,Activity,[33],Active
same,Activity,[34],Active
same,Activity,[35],Active
same,Activity,NCI-H3255 [9],Active
COc1cc2ncnc(Nc3ccc(F)c(Cl)c3)c2cc1OCCCN1CCN(CCC(=O)NCCCCCCNc2cccc3c2C(=O)N(C2CCC(=O)NC2=O)C3=O)CC1 (configuration not stated),Activity,[10],Active
COc1cc2ncnc(Nc3ccc(F)c(Cl)c3)c2cc1OCCCN1CCN(CCC(=O)NCCOCCOCCOCCOCCOCCNc2cccc3c2C(=O)N(C2CCC(=O)NC2=O)C3=O)CC1 (configuration not stated),Activity,[10],Active
COc1cc2ncnc(Nc3ccc(F)c(Cl)c3)c2cc1OCCCN1CCN(C(=O)CCOCCOCCOCCC(=O)N[C@H](C(=O)N2C[C@H](O)C[C@H]2C(=O)NCc2ccc(-c3scnc3C)cc2)C(C)(C)C)CC1,Activity,[29],inactive
COc1cc2ncnc(Nc3ccc(F)c(Cl)c3)c2cc1OCCCN1CCN(C(=O)CCOCCOCCOCCOCCOCCC(=O)N[C@H](C(=O)N2C[C@H](O)C[C@H]2C(=O)NCc2ccc(-c3scnc3C)cc2)C(C)(C)C)CC1,Activity,[29],inactive
